Tests used:
Homo sapiens [1] = assay: Toxicity in healthy human assessed as occurrence of migraine at 100 mg, po administered as single dose relative to control; format: organism-based; details: in vivo
Homo sapiens [2] = assay: Toxicity in healthy human assessed as occurrence of increase in alanine aminotransferase level at 12.5 mg, po administered as single dose relative to control; format: organism-based; details: in vivo
Homo sapiens [3] = assay: Toxicity in healthy human assessed as occurrence of herpes simplex at 100 mg, po administered as single dose relative to control; format: organism-based; details: in vivo
[4] = Apparent volume of distribution at steady state in healthy human at 87.5 mg, po administered as single dose coadministered with 100 mg of ritonavir; format: ADME, organism-based; details: in vivo, read-out: Vss/F
How it was run: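 Healthy male volunteers, fasted overnight, got one oral dose of BILR 355 in PEG solution with 200 ml water. Ritonavir 100 mg was given 10 h before and again with the dose. Plasma was sampled (EDTA) from predose to 144 h and assayed by validated LC-MS/MS. Cmax and Vz/F came from noncompartmental analysis. Vss/F = CL/F·(MRTp.o. − 1/Ka), with Ka from compartmental modelling.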

[5] = Drug excretion in healthy human urine assessed as unchanged drug at 87.5 mg, po administered as single dose coadministered with 100 mg of ritonavir by high-pressure liquid chromatography-tandem mass spectrometry/mass spectrometry method; format: ADME, organism-based; details: read-out: Drug uptake
How it was run: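 Ritonavir 100 mg was given 10 h before and with one oral dose of BILR 355 in PEG solution. Urine was collected by weight as predose blank, then 0-6, 6-24 and 24-72 h, stored at −20°C and assayed by LC-MS/MS. fe = unchanged drug excreted (Ae) as a percentage of dose. Line 50: high-fat breakfast 30 min before dosing.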

Homo sapiens [6] = assay: Toxicity in healthy human assessed as occurrence of abdominal pain at 12.5 mg, po administered as single dose relative to control; format: organism-based, Abdomen; details: in vivo
Homo sapiens [7] = assay: Toxicity in healthy human assessed as occurrence of fatigue at 5 mg, po administered as single dose relative to control; format: organism-based; details: in vivo

SMILES: CCN1c2ncc(CCOc3cc[n+]([O-])c4ccccc34)cc2C(=O)N(C)c2cccnc21 [BILR 355]
- Activity (Homo sapiens [1]): 0%
- Activity (Homo sapiens [2]): 0%
- Activity (Homo sapiens [3]): 0%
- Vd/F [4]: 112 L
- dose excreted [5]: 5.96%
- Activity (Homo sapiens [6]): 0%
- Activity (Homo sapiens [7]): 0%
